Results: ChEMBL document CHEMBL4257585, “Structure-Activity Relationships of Photoswitchable Diarylethene-Based β-Hairpin Peptides as Membranolytic Antimicrobial and Anticancer Agents” (J Med Chem, 2018)
≈ marks a conversion by molar mass, not a printed value. Non-standard residues stand in square brackets, D forms with d. Residues, ends and D or L forms follow the SMILES beside them. Orn = NCCC[C@H](N)C(=O)O

Columns and labels:
[1] = Therapeutic index, ratio of HC50 for human RBC to MIC for Bacillus subtilis DSM 347; assay type: toxicity; settings: human red blood cells versus Bacillus subtilis DSM 347
Outline: (§1)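 Ratio of HC50 (RBC) to HeLa IC50 or to MIC against B. subtilis or E. coli; values measured in mg/mL and recalculated to μM, 2-fold dilution without curve fitting, accuracy within a factor of 2.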

[2] = Selective ratio of HC50 for human RBC to IC50 for human HeLa cells; assay type: toxicity; settings: human red blood cells versus HeLa cells; outline: as §1
[3] = Therapeutic index, ratio of HC50 for human RBC to MIC for Escherichia coli DSM 1103; assay type: toxicity; settings: human red blood cells versus Escherichia coli DSM 1103; outline: as §1
Escherichia coli = test: Antimicrobial activity against Escherichia coli DSM 1103 after 22 hrs by resazurin dye based spectrophotometry; assay type: functional; settings: DSM 1103, 22 h
Outline: (§2)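 2-fold broth microdilution in Mueller–Hinton medium; peptide stocks 1024 μg/mL in 50% ethanol. Exponential-phase cultures diluted to OD550 0.2, then 1:100 (B. subtilis) or 1:1000 (E. coli), giving 5 × 10^5 CFU/mL per well. Incubated 22 h, 37 °C, static; then resazurin (0.2 mg/mL solution) added for 2 h at 37 °C, read visually and spectrophotometrically. Tested in both photoforms.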

Bacillus subtilis = test: Antimicrobial activity against Bacillus subtilis DSM 347 after 22 hrs by resazurin dye based spectrophotometry; assay type: functional; settings: DSM 347, 22 h; outline: as §2
[4] = Hemolytic activity against human RBC assessed as hemolysis after 30 mins by colorimetric method; assay type: ADME, cell-based, Erythrocyte; settings: human red blood cells (erythrocytes)
Outline: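 Human erythrocytes washed twice in isotonic 172 mM Tris-HCl, pH 7.6; peptides dissolved in DMSO, diluted in buffer, two independent 10-step 2-fold series from 256 or 192 μg/mL. HC50 extrapolated as 50% hemolysis concentration.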

HeLa = test: Cytotoxicity against human HeLa cells assessed as reduction in cell viability after 24 hrs by MTT assay; assay type: functional, cell-based
Outline: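 HeLa cells seeded at about 5 × 10^4 cells/mL in DMEM with 10% FBS, 2 mM glutamine, gentamicin; 24 h adaptation (37 °C, 5% CO2), then 24 h peptide exposure. MTT 4 h, formazan in DMSO read at 570 nm. 2-fold series 256–0.5 (open) or 512–1 μg/mL (closed), four repetitions; IC50 extrapolated from killing curves. Closed form handled in dim light.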

SMILES: Cc1sc2cc1C1=C(CCC1)c1cc(sc1C)C(=O)[C@H]1CCCN1C(=O)[C@H](C)NC(=O)[C@H](CCCN)NC(=O)[C@H](C(C)C)NC(=O)[C@@H]1CCCN1C(=O)[C@@H](Cc1ccccc1)NC(=O)[C@H](CC(C)C)NC(=O)[C@H](CCCN)NC(=O)[C@H](C)NC2=O
- selectivity ratio [1]: 12.4
- selectivity ratio [2]: 2.2
- selectivity ratio [3]: 0.8
- MIC (Escherichia coli): 106 µM (≈ 128 µg/mL)
- MIC (Bacillus subtilis): 7 µM (≈ 8.47 µg/mL)
- HC50 at 0.5 h [4]: 87 µM
- IC50 (HeLa): 40 µM

SMILES: CC(C)C[C@@H]1NC(=O)[C@H](CCCCN)NC(=O)[C@H](C(C)C)NC(=O)C2=CC3=C4CCCC4=C4C=C(S[C@]4(C)[C@@]3(C)S2)C(=O)[C@H]2CCCN2C(=O)[C@H](CC(C)C)NC(=O)[C@H](CCCCN)NC(=O)[C@H](C(C)C)NC(=O)[C@H](CCCCN)N(C)C(=O)[C@@H](Cc2ccccc2)NC1=O
- selectivity ratio [1]: 7.3
- selectivity ratio [2]: 0.9
- selectivity ratio [3]: 0.2
- MIC (Escherichia coli): 95 µM (≈ 129 µg/mL)
- MIC (Bacillus subtilis): 3 µM (≈ 4.06 µg/mL)
- HC50 at 0.5 h [4]: 22 µM
- IC50 (HeLa): 24 µM

SMILES: Cc1sc2cc1C1=C(CCC1)c1cc(sc1C)C(=O)[C@H]1CCCN1C(=O)[C@H](C(C)C)NC(=O)[C@H](CCCCN)NC(=O)[C@H](CC(C)C)NC(=O)[C@H](CCCCN)NC(=O)[C@@H]1CCCN1C(=O)[C@@H](Cc1ccccc1)NC(=O)[C@H](CCCCN)NC(=O)[C@H](C(C)C)NC(=O)[C@H](CCCCN)NC(=O)[C@H](CC(C)C)NC2=O
- selectivity ratio [1]: 41
- selectivity ratio [2]: 2
- selectivity ratio [3]: 2
- MIC (Escherichia coli): 41 µM (≈ 64.2 µg/mL)
- MIC (Bacillus subtilis): 2 µM (≈ 3.13 µg/mL)
- HC50 at 0.5 h [4]: 82 µM
- IC50 (HeLa): 41 µM

SMILES: CC(C)[C@@H]1NC(=O)C2=CC3=C4CCCC4=C4C=C(S[C@]4(C)[C@@]3(C)S2)C(=O)[C@H]2CCCN2C(=O)[C@H]([C@@H](C)O)NC(=O)[C@H](CCCN)NC(=O)[C@H](C(C)C)NC(=O)[C@@H]2CCCN2C(=O)[C@@H](Cc2ccccc2)NC(=O)[C@H](C(C)C)NC(=O)[C@H](CCCN)NC1=O
- selectivity ratio [1]: 8
- selectivity ratio [2]: 2.7
- selectivity ratio [3]: 2
- MIC (Escherichia coli): 204 µM (≈ 256 µg/mL)
- MIC (Bacillus subtilis): 51 µM (≈ 64 µg/mL)
- HC50 at 0.5 h [4]: 408 µM
- IC50 (HeLa): 153 µM

SMILES: CC(C)C[C@@H]1NC(=O)[C@H](CCCN)NC(=O)[C@H](C(C)C)NC(=O)[C@@H]2CCCN2C(=O)[C@@H](Cc2ccccc2)NC(=O)[C@H](CC(C)C)NC(=O)[C@H](CCCN)NC(=O)[C@H](C(C)C)NC(=O)[C@@H]2CCCN2C(=O)[C@@H](Cc2ccccc2)NC1=O (cyclo(V[Orn]L[dF]PV[Orn]L[dF]P)) [listing 1 of 2 here]
- HC50 at 0.5 h [4]: 10.5 µM
- IC50 (HeLa): 3.5 µM

SMILES: CC(C)C[C@@H]1NC(=O)[C@H](CCCCN)NC(=O)[C@H](C(C)C)NC(=O)C2=CC3=C4CCCC4=C4C=C(S[C@]4(C)[C@@]3(C)S2)C(=O)[C@H]2CCCN2C(=O)[C@H](CC(C)C)NC(=O)[C@H](CCCCN)NC(=O)[C@H](C(C)C)NC(=O)[C@H](CCCCN)NC(=O)[C@H](CC(C)C)NC(=O)[C@H](CCCCN)N(C)C(=O)[C@@H](Cc2ccccc2)NC(=O)[C@H](C(C)C)NC(=O)[C@H](CCCCN)NC1=O
- selectivity ratio [1]: 9
- selectivity ratio [2]: 0.5
- selectivity ratio [3]: 1
- MIC (Escherichia coli): 9 µM (≈ 16.4 µg/mL)
- MIC (Bacillus subtilis): 1 µM (≈ 1.82 µg/mL)
- HC50 at 0.5 h [4]: 9 µM
- IC50 (HeLa): 18 µM

SMILES: Cc1sc2cc1C1=C(CCC1)c1cc(sc1C)C(=O)[C@H]1CCCN1C(=O)[C@H](CCCCN)NC(=O)[C@H](CC(C)C)NC(=O)[C@H](CCCCN)NC(=O)[C@H](C(C)C)NC(=O)[C@@H]1CCCN1C(=O)[C@@H](Cc1ccccc1)NC(=O)[C@H](CC(C)C)NC(=O)[C@H](CCCCN)NC(=O)[C@H](C(C)C)NC(=O)[C@H](CCCCN)NC2=O
- selectivity ratio [1]: 4
- selectivity ratio [2]: 0.1
- selectivity ratio [3]: 0.2
- MIC (Escherichia coli): 21 µM (≈ 32.9 µg/mL)
- MIC (Bacillus subtilis): 1 µM (≈ 1.57 µg/mL)
- HC50 at 0.5 h [4]: 4 µM
- IC50 (HeLa): 41 µM

SMILES: Cc1sc2cc1C1=C(CCC1)c1cc(sc1C)C(=O)[C@H]1CCCN1C(=O)[C@H](CC(C)C)NC(=O)[C@H](CCCCN)NC(=O)[C@H](C(C)C)NC(=O)[C@H](CCCCN)NC(=O)[C@H](CC(C)C)NC(=O)[C@@H]1CCCN1C(=O)[C@@H](Cc1ccccc1)NC(=O)[C@H](C(C)C)NC(=O)[C@H](CCCCN)NC(=O)[C@H](CC(C)C)NC(=O)[C@H](CCCCN)NC(=O)[C@H](C(C)C)NC2=O
- selectivity ratio [1]: 0.1
- selectivity ratio [2]: 0.2
- MIC (Escherichia coli): 36 µM (≈ 64 µg/mL)
- MIC (Bacillus subtilis): 9 µM (≈ 16 µg/mL)
- HC50 at 0.5 h [4]: < 1 µM
- IC50 (HeLa): 5 µM

SMILES: Cc1sc2cc1C1=C(CCC1)c1cc(sc1C)C(=O)[C@H]1CCCN1C(=O)[C@H](C(C)C)NC(=O)[C@H](CCCN)NC(=O)[C@H](C(C)C)NC(=O)[C@@H]1CCCN1C(=O)[C@@H](Cc1ccccc1)NC(=O)[C@H](C(C)C)NC(=O)[C@H](CCCN)NC(=O)[C@H](CCCn1cc(COCc3cn(CCC[C@@H]4NC(=O)c5cc(c(C)s5)C5=C(CCC5)c5cc(sc5C)C(=O)[C@H]5CCCN5C(=O)[C@H](C(C)C)NC(=O)[C@H](CCCN)NC(=O)[C@H](C(C)C)NC(=O)[C@@H]5CCCN5C(=O)[C@@H](Cc5ccccc5)NC(=O)[C@H](C(C)C)NC(=O)[C@H](CCCN)NC4=O)nn3)nn1)NC2=O
- selectivity ratio [1]: 1
- MIC (Escherichia coli): 23 µM (≈ 61.7 µg/mL)
- MIC (Bacillus subtilis): 1 µM (≈ 2.68 µg/mL)
- HC50 at 0.5 h [4]: 1 µM
- IC50 (HeLa): 23 µM

SMILES: CC(C)C[C@@H]1NC(=O)[C@H](CCCN)NC(=O)[C@H](C(C)C)NC(=O)[C@@H]2CCCN2C(=O)[C@@H](Cc2ccccc2)NC(=O)[C@H](CC(C)C)NC(=O)[C@H](CCCN)NC(=O)[C@H](C(C)C)NC(=O)[C@@H]2CCCN2C(=O)[C@@H](Cc2ccccc2)NC1=O (cyclo(V[Orn]L[dF]PV[Orn]L[dF]P)) [listing 2 of 2 here]
- MIC (Escherichia coli): 28 µM (≈ 32 µg/mL)
- MIC (Bacillus subtilis): 1.8 µM (≈ 2.05 µg/mL)

SMILES: Cc1sc2cc1C1=C(CCC1)c1cc(sc1C)C(=O)[C@H]1CCCN1C(=O)[C@H](C(C)C)NC(=O)[C@H](CCCN)NC(=O)[C@H](C(C)C)NC(=O)[C@H](CCCn1cc(COCc3cn(CCC[C@H]4C(=O)N[C@@H](C(C)C)C(=O)N[C@@H](CCCN)C(=O)N[C@@H](C(C)C)C(=O)N5CCC[C@@H]5C(=O)c5cc(c(C)s5)C5=C(CCC5)c5cc(sc5C)C(=O)N[C@@H]([C@H](O)C(C)C)C(=O)N[C@@H](CCCN)C(=O)N[C@@H](C(C)C)C(=O)N[C@H](Cc5ccccc5)C(=O)N4C)nn3)nn1)N(C)C(=O)[C@@H](Cc1ccccc1)NC(=O)[C@H](C(C)C)NC(=O)[C@H](CCCN)NC(=O)[C@H]([C@H](O)C(C)C)NC2=O
- selectivity ratio [1]: 0.3
- MIC (Escherichia coli): 48 µM (≈ 133 µg/mL)
- MIC (Bacillus subtilis): 3 µM (≈ 8.32 µg/mL)
- HC50 at 0.5 h [4]: 1 µM
- IC50 (HeLa): 24 µM

SMILES: Cc1sc2cc1C1=C(CCC1)c1cc(sc1C)C(=O)[C@H]1CCCN1C(=O)[C@H](Cc1ccc(O)cc1)NC(=O)[C@H](CCCN)NC(=O)[C@H](C(C)C)NC(=O)[C@@H]1CCCN1C(=O)[C@@H](Cc1ccccc1)NC(=O)[C@H](Cc1ccc(O)cc1)NC(=O)[C@H](CCCN)NC(=O)[C@H](C(C)C)NC2=O
- selectivity ratio [1]: 1
- selectivity ratio [2]: 0.2
- MIC (Escherichia coli): 92 µM (≈ 127 µg/mL)
- MIC (Bacillus subtilis): 4 µM (≈ 5.52 µg/mL)
- HC50 at 0.5 h [4]: 4 µM
- IC50 (HeLa): 23 µM

SMILES: CCCCN1C(=O)[C@@H](Cc2ccccc2)NC(=O)[C@H](CC(C)C)NC(=O)[C@H](CCCN)NC(=O)[C@H]([C@@H](C)CC)NC(=O)c2cc(c(C)s2)C2=C(CCC2)c2cc(sc2C)C(=O)[C@H]2CCCN2C(=O)[C@H](CC(C)C)NC(=O)[C@H](CCCN)NC(=O)[C@H]([C@@H](C)CC)NC(=O)[C@@H]1CC(C)C
- selectivity ratio [1]: 0.3
- selectivity ratio [2]: 0.8
- MIC (Escherichia coli): 93 µM (≈ 128 µg/mL)
- MIC (Bacillus subtilis): 12 µM (≈ 16.6 µg/mL)
- HC50 at 0.5 h [4]: 3 µM
- IC50 (HeLa): 4 µM

SMILES: CC[C@H](C)[C@@H]1NC(=O)c2cc(c(C)s2)C2=C(CCC2)c2cc(sc2C)C(=O)[C@H]2CCCN2C(=O)[C@H]([C@@H](C)CC)NC(=O)[C@H](CCCN)NC(=O)[C@H](CC(C)C)NC(=O)[C@H](CC(C)C)N(C)C(=O)[C@@H](Cc2ccccc2)NC(=O)[C@H]([C@@H](C)CC)NC(=O)[C@H](CCCN)NC1=O
- selectivity ratio [1]: 1.5
- selectivity ratio [2]: 1
- MIC (Escherichia coli): 96 µM (≈ 129 µg/mL)
- MIC (Bacillus subtilis): 2 µM (≈ 2.68 µg/mL)
- HC50 at 0.5 h [4]: 3 µM
- IC50 (HeLa): 3 µM
